Assay outcomes (PubChem)
SR-BI HDL uptake: blocks mouse SR-BI lipid uptake from DiI-HDL; Q61009; ldlA[mSR-BI] CHO cells, DiI-HDL uptake fluorescence, 3 h; inhibition, % at 12.5 µM; actives 0.96% (n = 320,000);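 active means mean replicate inhibition of at least 70% and a set share of replicates each scoring 70 or more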
AHR act: human AHR activation | P35869 | AHR-responsive luciferase reporter cells, luminescence | activation, % at 5 µM | actives 2.5% (n = 320,000) | AID 2796; in the data active means activation above about 47%
HIF act: HIF pathway transcriptional activation. U2OS HRE-luciferase reporter, luminescence; normalized: DMSO 0%, desferrioxamine 100%. activation, % at 7.5 µM (by protocol). actives 0.32% (n = 300,000). AID 1910;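 active means mean activation of at least 10% of the iron chelator positive control signal, with at least half of replicates also reaching 10%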
ABCB6 inh 2: inhibitors of human ABC transporter ABCB6. Q9NP58. K562-ABCB6 porphyrin accumulation, flow cytometry, 1 h; hits give low values. fluorescence ratio to DMSO, % at 10 µM. actives 0.19% (n = 360,000);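 active means fluorescence ratio to DMSO below 75%, the collection mean minus 3 SD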;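 further: signal is porphyrin accumulated inside mitochondria; lower ratio means ABCB6 inhibition with less porphyrin fluorescence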
GAA850 FXN act: activators of GAA850 frataxin (FXN) promoter; actives 0.56% (n = 360,000); AID 540364; HEK293 lucGAA850 FXN promoter luciferase reporter, 24 h; percent of 10 µM SAHA response; activation, % at 6 µM;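 active means activation above the average of all compounds screened plus 3 SD, cutoff fixed separately per campaign, cut at about 7.5% in these data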
SR-BI DiI-HDL act: SR-BI HDL lipid transfer activation. CHO ldlA[mSR-BI] cells, DiI-HDL uptake fluorescence, 3 h; 100 = double the neutral-control signal. activation, % at 12.5 µM. actives 0.096% (n = 320,000);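 active means mean replicate activation of at least 60% and every replicate at or above 60%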
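Test system: SR-BI-overexpressing, LDLR-lacking CHO cells; Also added: labelled HDL, 10 µg/mL; Measured by: bottom-read cell fluorescence after medium removal, ex 550/em 595 nm; Timing: 3 h uptake period with compound, 37 °C; Buffer or medium: F12, 0.5% BSA, 25 mM HEPES; Doses: single compound concentration, delivered by pin transfer.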
Hits are given with their value; - = inactive; ? = inconclusive; . = no result given. Compounds with a hit are over-represented: about 3.9% of the library has one in this group of screens.

SMILES | SR-BI HDL uptake | AHR act | HIF act | ABCB6 inh 2 | GAA850 FXN act | SR-BI DiI-HDL act
COC(=O)NCC(c1ccc2c(c1)OCO2)N1CCN(c2ccc(OC)cc2)CC1 (centres undefined) | - | - | - | - | - | -
CC(=O)Nc1cccc(C(=O)N/N=C/c2c[nH]c3ccccc23)c1 | - | 75.8 | - | - | - | -
COc1ccc(-c2sc3ccccc3c2/C=C/c2ccc(N)cc2)cc1 | - | 53.6 | . | - | - | -
COC(=O)C1=C(C)NC2=C(C(=O)c3ccccc32)C1c1cccc(OC)c1 (centres undefined) | - | - | - | - | - | -
COc1ccc(-c2cc3cc(F)ccc3cn2)cc1 | - | 51.0 | . | - | - | -
CCN1/C(=C/C=C/c2sc3ccccc3[n+]2CC)Sc2ccccc21 | - | - | - | - | - | 722
CNc1cc([N+](=O)[O-])ccc1N/C=C/C(=O)c1cccs1 | - | 74 | - | - | - | -
Cc1cc(C)n(-c2nc(C)nc3c2cnn3-c2ccccc2)n1 | - | 49 | - | - | - | -
CCN(CC)c1nc(C(N)=O)cc(-c2ccccc2)n1 | - | - | - | - | - | -
Cc1cc(C(=O)CC#N)c(C)n1-c1ccc(OC(F)F)cc1 | - | - | - | - | - | -
CN1CCN(CCC(=O)N/N=C/c2cc3c(cc2[N+](=O)[O-])OCO3)CC1 | - | - | - | - | - | -
O=C(CN(C(=O)CNC(=O)c1cccs1)c1ccc2c(c1)OCCO2)NC1CCCC1 | - | - | - | - | - | -
COc1ccccc1NC(=O)Nc1nc(CC(=O)NCc2c(F)cccc2F)cs1 | 72 | - | - | - | - | -
O=C(Nc1ccc(Nc2ccccc2)cc1)c1ccc(Cl)cc1[N+](=O)[O-] | . | - | - | - | - | .
COc1cccc(CNC(=O)Cc2csc(NC(=O)Nc3ccccc3OC)n2)c1 | 78 | - | - | - | - | -
CS(=O)(=O)c1ccc(-c2cn3cc(C(=O)O)ccc3n2)cc1 | - | - | - | - | - | -
CSc1nnc(-c2cc3c(s2)-c2ccccc2CC3)o1 | - | 66 | - | - | - | -
Nc1ccc(C(=O)Nc2ccc(OC(F)(F)C(F)F)c(NC(=O)c3ccc(N)cc3)c2)cc1 | 77 | - | - | - | - | -
COc1cc(-c2cc(-c3ccccc3)nc(SCC(=O)Nc3nccs3)c2C#N)cc(OC)c1OC | - | - | - | - | - | -
COc1ccc(NC(=O)c2sc3nc(C)cc(C)c3c2N)cc1 | - | - | - | - | - | -
COc1ccc(NC(=O)CCCc2ccc(OC)c(C)c2)cc1 | - | - | - | - | - | -
O=C1C(NS(=O)(=O)c2ccccc2)=C(N2CCN(c3ccc(F)cc3)CC2)C(=O)c2ccccc21 | 86.8 | 65.7 | - | - | - | -
O=c1c2c(-c3cccs3)csc2ncn1/N=C/c1ccc(OC(F)F)cc1 | - | 56 | - | - | - | -
Cc1csc(NC(=O)c2ccc(C(=O)Nc3nc(C)cs3)cc2)n1 | . | - | - | . | . | .
COC(=O)c1ccc(NC(=O)c2cc(-c3ccncc3)nc3ccccc23)cc1 | - | - | . | - | - | -
SMILES | SR-BI HDL uptake | AHR act | HIF act | ABCB6 inh 2 | GAA850 FXN act | SR-BI DiI-HDL act
O=C(Nc1nc2ccccc2s1)Nc1ccc(F)cc1F | - | 71 | - | - | - | -
COc1cc2c(cc1OC)CN(C(=O)c1sccc1C)CC2 | - | - | - | - | - | -
COc1ccc([N+](=O)[O-])cc1NC(=O)c1cncc(Br)c1 | - | 70.0 | - | - | - | -
Cn1nc(-c2ccc(Cl)cc2)c2cc(C(=O)N3CCOCC3)sc21 | - | 55 | . | - | - | -
CCNc1sc(C(=O)c2cccs2)c(N)c1-c1nc2ccccc2s1 | 98 | 55 | - | - | - | -
COc1ccc(NCc2ccc3c(c2)OCO3)cc1Cl | - | - | - | - | - | -
CCOC(=O)c1sc(NC(=O)Nc2ccc(Cl)cc2)cc1C | 76 | - | - | - | - | -
COc1ccc(Cl)cc1NC(=O)NCCN1CCNC1=O | . | - | - | - | - | .
O=C(C#Cc1ccccc1)Nc1cccc(F)c1 | - | - | - | - | - | -
CN(C(=O)CCN1C(=O)C(C)(C)Nc2ccccc21)c1ccccc1 | - | - | . | - | - | -
O=C(CSc1nc2ccccc2o1)NCc1ccc2c(c1)OCO2 | - | 70 | - | - | - | -
COc1ccc(Br)c(Cn2c(C)c(C(=O)NCc3ccc(F)cc3)sc2=O)c1 | . | . | . | - | - | .
O=C(O)CN1C(=O)/C(=C\c2cc(Br)ccc2OCc2ccc(Cl)cc2)SC1=S | - | . | - | - | - | -
Cn1cc(/C=N/NC(N)=S)c2ccccc21 | - | - | - | - | - | -
CCC1CCCCN1CCCNC(=O)CCC(=O)N1CC(C)Oc2ccccc21 (centres undefined) | - | - | - | - | - | -
Cc1ccc(N(C)S(=O)(=O)c2ccc(-c3cc(C)no3)s2)cc1 | - | - | 9.7 | - | - | -
CN(C)CCN(C(=O)CCc1ccccc1)c1nc2c(F)cc(F)cc2s1 | - | - | - | - | - | -
Cc1ccc(CNc2nc(N)c([N+](=O)[O-])c(NCc3ccccc3)n2)cc1 | - | - | - | - | - | -
COc1cccc(N(C(=O)Cn2nnc(-c3cccs3)n2)C(C(=O)NC(C)C)c2ccc(C)o2)c1 (centres undefined) | - | - | - | - | - | -
CNS(=O)(=O)c1ccc(NC(=O)Nc2cccc(F)c2)cc1 | - | - | - | - | - | -
O=C(Nc1ccc2nc3n(c(=O)c2c1)CCCC3)c1cccc(F)c1 | - | - | - | - | - | -
COc1ccc(OCc2cc(C(=O)N3CCC(OC)CC3)no2)c2ccccc12 | - | 51 | - | - | - | -
N/C(=N\OC(=O)c1cccc2ccccc12)c1cccc([N+](=O)[O-])c1 | - | - | - | - | - | -
N#C/C(=C\Nc1ccc2cn[nH]c2c1)c1nc(-c2ccc(Cl)cc2)cs1 | ? | 52 | - | - | - | -
C/C(=N\Nc1nc2ccccc2[nH]1)c1cc2ccccc2o1 | - | 54 | - | - | - | -
SMILES | SR-BI HDL uptake | AHR act | HIF act | ABCB6 inh 2 | GAA850 FXN act | SR-BI DiI-HDL act
CC(=O)OC(/C(O)=C(\C#N)c1nc2ccccc2[nH]1)c1ccccc1 (centres undefined) | - | 49 | - | - | - | -
O=C(Oc1ccc(-c2csnn2)cc1)c1cccs1 | - | - | - | - | - | -
COC(=O)[C@H](Cc1ccccc1)NC(=O)CC[C@H]1O[C@@H](n2ccc(=O)[nH]c2=O)[C@H](O)[C@@H]1O | . | . | . | - | . | .
Cc1cc(C(=O)CN2C(=O)NC(CCS(C)(=O)=O)C2=O)c(C)n1C1CC1 (centres undefined) | - | - | . | - | - | -
Cc1nc2c(C(=O)O)cnn2c(C)c1Cc1ccccc1F | - | - | - | - | - | -
CC(NC(=O)COC(=O)/C=C/c1cccc(F)c1)c1ccccc1 (centres undefined) | - | - | . | - | - | -
COc1ccc(S(=O)(=O)N2CCOC2CNC(=O)C(=O)NCCCn2ccnc2)cc1OC (centres undefined) | - | - | - | - | - | -
CCOc1cc(N2CCOCC2)c(OCC)cc1NC(=O)c1ccc2ccccc2n1 | 95 | - | - | - | - | -
